Measured values reported in ChEMBL document CHEMBL4715736, “Identification of anticancer agents based on the thieno[2,3-b]pyridine and 1H-pyrazole molecular scaffolds” (2016).

Legend:
Type in all cases: functional
CAKI-1 = assay: Growth inhibition of human CAKI-1 cells assessed as cell growth at 1 uM incubated for 48 hrs by sulforhodamine B assay relative to control; conditions: read-out: Activity
Method in brief: (§1)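 NCI Developmental Therapeutics Program NCI60 panel. Compounds that were active in the 10 µM one-dose screen went on to dose–response testing. Growth at each concentration is expressed relative to untreated control (100%). GI50 (concentration giving 50% of maximal inhibition of proliferation) and TGI (concentration giving total growth inhibition) were derived from the curves.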

HOP-92 = assay: Growth inhibition of human HOP-92 cells incubated for 48 hrs by sulforhodamine B assay
Method in brief: (§2)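 NCI60 panel at the NCI Developmental Therapeutics Program. Only compounds active in the 10 µM screen went to dose-response testing. GI50, the concentration giving 50% of maximal inhibition of proliferation, and TGI, the concentration giving total growth inhibition, were derived from the dose-response curves.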

HCT-15 [1] = assay: Growth inhibition of human HCT-15 cells assessed as cell growth at 1 uM incubated for 48 hrs by sulforhodamine B assay relative to control; conditions: read-out: Activity
SK-OV-3 [2] = assay: Growth inhibition of human SK-OV-3 cells incubated for 48 hrs by sulforhodamine B assay; conditions: for CC50: read-out: LC50 (the source's name)
Method in brief: (§3)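 NCI DTP 60-line human tumour panel. Dose-response curves were run only for ligands active in the initial 10 µM screen. GI50 (concentration giving 50% of maximal inhibition of proliferation) and TGI (concentration giving total growth inhibition) were derived from these curves.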

SNB-75 = assay: Growth inhibition of human SNB-75 cells assessed as cell growth at 0.01 uM incubated for 48 hrs by sulforhodamine B assay relative to control; conditions: read-out: Activity
MDA-MB-468 [3] = assay: Growth inhibition of human MDA-MB-468 cells assessed as cell growth at 100 uM incubated for 48 hrs by sulforhodamine B assay relative to control; conditions: read-out: Activity
SW-620 [4] = assay: Growth inhibition of human SW-620 cells assessed as cell growth at 0.01 uM incubated for 48 hrs by sulforhodamine B assay relative to control; conditions: read-out: Activity
SNB-19 = assay: Growth inhibition of human SNB-19 cells assessed as cell growth at 0.1 uM incubated for 48 hrs by sulforhodamine B assay relative to control; conditions: read-out: Activity
SF-539 = assay: Growth inhibition of human SF-539 cells assessed as cell growth at 100 uM incubated for 48 hrs by sulforhodamine B assay relative to control; conditions: read-out: Activity
SK-MEL-28 = assay: Growth inhibition of human SK-MEL-28 cells assessed as cell growth at 0.01 uM incubated for 48 hrs by sulforhodamine B assay relative to control; conditions: read-out: Activity
A549 = assay: Growth inhibition of human A549/ATCC cells incubated for 48 hrs by sulforhodamine B assay; conditions: for CC50: read-out: LC50 (the source's name); method in brief: as §1
SK-OV-3 [5] = assay: Growth inhibition of human SK-OV-3 cells assessed as cell growth at 1 uM incubated for 48 hrs by sulforhodamine B assay relative to control; conditions: read-out: Activity
786-0 = assay: Growth inhibition of human 786-0 cells assessed as cell growth at 0.1 uM incubated for 48 hrs by sulforhodamine B assay relative to control; conditions: read-out: Activity; method in brief: as §1
KM12 = assay: Growth inhibition of human KM12 cells assessed as cell growth at 0.1 uM incubated for 48 hrs by sulforhodamine B assay relative to control; conditions: read-out: Activity
SF-268 = assay: Growth inhibition of human SF-268 cells assessed as cell growth at 1 uM incubated for 48 hrs by sulforhodamine B assay relative to control; conditions: read-out: Activity
RXF 393 [6] = assay: Growth inhibition of human RXF 393 cells assessed as cell growth at 0.1 uM incubated for 48 hrs by sulforhodamine B assay relative to control; conditions: read-out: Activity
NCI-H23 = assay: Growth inhibition of human NCI-H23 cells assessed as cell growth at 0.1 uM incubated for 48 hrs by sulforhodamine B assay relative to control; conditions: read-out: Activity
RPMI-8226 [7] = assay: Growth inhibition of human RPMI-8226 cells assessed as cell growth at 100 uM incubated for 48 hrs by sulforhodamine B assay relative to control; conditions: read-out: Activity
SN12C = assay: Growth inhibition of human SN12C cells incubated for 48 hrs by sulforhodamine B assay; conditions: for CC50: read-out: LC50 (the source's name); method in brief: as §3
SF-295 = assay: Growth inhibition of human SF-295 cells assessed as cell growth at 100 uM incubated for 48 hrs by sulforhodamine B assay relative to control; conditions: read-out: Activity
HOP-62 = assay: Growth inhibition of human HOP-62 cells incubated for 48 hrs by sulforhodamine B assay; method in brief: as §2
SW-620 [8] = assay: Growth inhibition of human SW-620 cells incubated for 48 hrs by sulforhodamine B assay; method in brief: as §3
RXF 393 [9] = assay: Growth inhibition of human RXF 393 cells assessed as cell growth at 1 uM incubated for 48 hrs by sulforhodamine B assay relative to control; conditions: read-out: Activity
LOX IMVI = assay: Growth inhibition of human LOX IMVI cells assessed as cell growth at 0.1 uM incubated for 48 hrs by sulforhodamine B assay relative to control; conditions: read-out: Activity
NCI-H522 = assay: Growth inhibition of human NCI-H522 cells assessed as cell growth at 0.1 uM incubated for 48 hrs by sulforhodamine B assay relative to control; conditions: read-out: Activity
RPMI-8226 [10] = assay: Growth inhibition of human RPMI-8226 cells assessed as cell growth at 1 uM incubated for 48 hrs by sulforhodamine B assay relative to control; conditions: read-out: Activity
M14 = assay: Growth inhibition of human M14 cells assessed as cell growth at 0.01 uM incubated for 48 hrs by sulforhodamine B assay relative to control; conditions: read-out: Activity
HCT-15 [11] = assay: Growth inhibition of human HCT-15 cells assessed as cell growth at 0.01 uM incubated for 48 hrs by sulforhodamine B assay relative to control; conditions: read-out: Activity
T47D = assay: Growth inhibition of human T47D cells assessed as cell growth at 1 uM incubated for 48 hrs by sulforhodamine B assay relative to control; conditions: read-out: Activity
MDA-MB-468 [12] = assay: Growth inhibition of human MDA-MB-468 cells assessed as cell growth at 1 uM incubated for 48 hrs by sulforhodamine B assay relative to control; conditions: read-out: Activity
PC-3 = assay: Growth inhibition of human PC-3 cells assessed as cell growth at 0.1 uM incubated for 48 hrs by sulforhodamine B assay relative to control; conditions: read-out: Activity
TK-10 = assay: Growth inhibition of human TK-10 cells incubated for 48 hrs by sulforhodamine B assay; conditions: for CC50: read-out: LC50 (the source's name); method in brief: as §3
HT-29 = assay: Growth inhibition of human HT-29 cells assessed as cell growth at 0.1 uM incubated for 48 hrs by sulforhodamine B assay relative to control; conditions: read-out: Activity
UO-31 = assay: Growth inhibition of human UO-31 cells incubated for 48 hrs by sulforhodamine B assay; conditions: for CC50: read-out: LC50 (the source's name); method in brief: as §3
SR = assay: Growth inhibition of human SR cells assessed as cell growth at 100 uM incubated for 48 hrs by sulforhodamine B assay relative to control; conditions: read-out: Activity

`Cc1cccc(NC(=O)c2sc3nc4c(cc3c2N)C(=O)CCC4)c1` was tested, and the growth at 1 µM (CAKI-1) was 30%, the GI50 (HOP-92) was 1 µM and the LC50 (concentration killing 50% of the starting cells) (HOP-92) was > 100 µM. The TGI (HOP-92) was ≥ 100 µM, the growth at 1 µM (HCT-15 [1]) was 24% and the GI50 (SK-OV-3 [2]) was 0.251 µM. For the same molecule, the TGI (SK-OV-3 [2]) was > 100 µM, the CC50 (SK-OV-3 [2]) was > 100 µM and the growth at 0.01 µM (SNB-75) was 80%. The growth at 100 µM (MDA-MB-468 [3]) was 5%, the growth at 0.01 µM (SW-620 [4]) was 94% and the growth at 0.1 µM (SNB-19) was 76%. For the same molecule, the growth at 100 µM (SF-539) was -25%, the growth at 0.01 µM (SK-MEL-28) was 93% and the GI50 (A549) was 0.3 µM. The TGI (A549) was > 100 µM, the CC50 (A549) was > 100 µM and the growth at 1 µM (SK-OV-3 [5]) was 7%. For the same molecule, the growth at 0.1 µM (786-0) was 80%, the growth at 0.1 µM (KM12) was 65% and the growth at 1 µM (SF-268) was 54%. The growth at 0.1 µM (RXF 393 [6]) was 69%, the growth at 0.1 µM (NCI-H23) was 82% and the growth at 100 µM (RPMI-8226 [7]) was 21%. The GI50 (SN12C) was 0.695 µM, the TGI (SN12C) was ≥ 100 µM and the CC50 (SN12C) was > 100 µM. For the same molecule, the growth at 100 µM (SF-295) was 7%, the GI50 (HOP-62) was 0.331 µM and the LC50 (HOP-62) was > 100 µM. The TGI (HOP-62) was ≥ 100 µM, the GI50 (SW-620 [8]) was 0.193 µM and the LC50 (concentration killing 50% of cells) (SW-620 [8]) was > 100 µM. For the same molecule, the TGI (SW-620 [8]) was ≥ 100 µM, the growth at 1 µM (RXF 393 [9]) was -16% and the growth at 0.1 µM (LOX IMVI) was 91%. For the same molecule, the growth at 0.1 µM (NCI-H522) was 51%, the growth at 1 µM (RPMI-8226 [10]) was 36% and the growth at 0.01 µM (M14) was 93%. For the same molecule, the growth at 0.01 µM (HCT-15 [11]) was 88%, the growth at 1 µM (T47D) was 29% and the growth at 1 µM (MDA-MB-468 [12]) was 5%. The growth at 0.1 µM (PC-3) was 80%, the GI50 (TK-10) was > 100 µM and the TGI (TK-10) was ≥ 100 µM. The CC50 (TK-10) was > 100 µM, the growth at 0.1 µM (HT-29) was 70% and the TGI (UO-31) was ≥ 100 µM. For the same molecule, the CC50 (UO-31) was > 100 µM.

`Cc1ccc(NC(=O)c2sc3nc4c(cc3c2N)C(=O)CCC4)cc1C` was tested, and the growth at 1 µM (CAKI-1) was 41%, the LC50 (concentration killing 50% of the starting cells) (HOP-92) was > 100 µM and the TGI (HOP-92) was > 100 µM. The growth at 1 µM (HCT-15 [1]) was 32%, the GI50 (SK-OV-3 [2]) was 0.534 µM and the TGI (SK-OV-3 [2]) was > 100 µM. For the same molecule, the CC50 (SK-OV-3 [2]) was > 100 µM, the growth at 0.01 µM (SNB-75) was 78% and the growth at 100 µM (MDA-MB-468 [3]) was -1%. It also gave a growth at 0.01 µM (SW-620 [4]) of 99%, a growth at 0.1 µM (SNB-19) of 88% and a growth at 100 µM (SF-539) of 7%. The growth at 0.01 µM (SK-MEL-28) was 99%, the GI50 (A549) was 0.673 µM and the TGI (A549) was > 100 µM. For the same molecule, the CC50 (A549) was > 100 µM, the growth at 1 µM (SK-OV-3 [5]) was 29% and the growth at 0.1 µM (786-0) was 88%. It also gave a growth at 0.1 µM (KM12) of 96%, a growth at 1 µM (SF-268) of 57% and a growth at 0.1 µM (RXF 393 [6]) of 82%. For the same molecule, the growth at 100 µM (RPMI-8226 [7]) was -9%, the GI50 (SN12C) was 0.675 µM and the TGI (SN12C) was > 100 µM. For the same molecule, the CC50 (SN12C) was > 100 µM, the growth at 100 µM (SF-295) was 12% and the GI50 (HOP-62) was 0.605 µM. For the same molecule, the LC50 (HOP-62) was > 100 µM, the TGI (HOP-62) was > 100 µM and the GI50 (SW-620 [8]) was 0.4 µM. For the same molecule, the LC50 (concentration killing 50% of cells) (SW-620 [8]) was > 100 µM, the TGI (SW-620 [8]) was > 100 µM and the growth at 1 µM (RXF 393 [9]) was -11%. It also gave a growth at 0.1 µM (LOX IMVI) of 98%, a growth at 0.1 µM (NCI-H522) of 82% and a growth at 1 µM (RPMI-8226 [10]) of 57%. For the same molecule, the growth at 0.01 µM (M14) was 96%, the growth at 0.01 µM (HCT-15 [11]) was 95% and the growth at 100 µM (SR) was -14%. The growth at 1 µM (T47D) was 23%, the growth at 1 µM (MDA-MB-468 [12]) was -9% and the TGI (TK-10) was > 100 µM. For the same molecule, the CC50 (TK-10) was > 100 µM, the growth at 0.1 µM (HT-29) was 104% and the GI50 (UO-31) was 0.0505 µM. The TGI (UO-31) was > 100 µM and the CC50 (UO-31) was > 100 µM.
